Laboratory results: ChEMBL document CHEMBL4028870, “Controlling Plasma Stability of Hydroxamic Acids: A MedChem Toolbox” (J Med Chem, 2017)

Tests used:
Type in all cases: ADME, cell-free
[1] = tested on: Plasma; assay: Half life in rat plasma at 10 uM up to 360 mins in presence of 3-cyclohexylpropanehydroxamic acid by LC-MS/MS analysis; conditions: 6 h
[2] = tested on: Plasma; assay: Stability in rat plasma at 10 uM up to 360 mins in presence of EDTA by LC-MS/MS analysis; conditions: 6 h
Outline: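 Rat plasma incubated in duplicate at 37 °C with 10 µM test compound (1% methanol), plus either 1 mM DTNB (11) or 0.5 mM EDTA (12). Duplicate controls used methanol in place of the inhibitor. Samples taken from 0 to 360 min and quenched with 9 volumes of cold methanol containing internal standard. Remaining compound measured by LC-MS/MS relative to T0.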

[3] = Half life in rat plasma at 10 uM up to 360 mins in presence of N-hydroxy-N'-phenylsuccinamide by LC-MS/MS analysis; conditions: with N-hydroxy-N'-phenylsuccinamide (concentration not stated)
[4] = tested on: Plasma; assay: Half life in rat plasma at 10 uM up to 360 mins in presence of 4-cyclohexylbutanehydroxamic acid by LC-MS/MS analysis; conditions: 6 h

t1/2 [1]: 22.6 h
Stability [2]: Unstable
half-life at 10 µM [3]: 20 h
t1/2 [4]: 30.9 h
SMILES: O=C(CCCc1ccccc1)NO [PHENYLBUTYRYLHYDROXAMIC ACID]
